pIC50: −log10 of the molar value.
Columns and labels:
[1] = molecular target: T1, Ribosyldihydronicotinamide dehydrogenase [quinone] (Homo sapiens, UniProt P16083); assay: Inhibition of human recombinant NQO2 by spectrophotometry
T1 sequence (P16083 whole entry): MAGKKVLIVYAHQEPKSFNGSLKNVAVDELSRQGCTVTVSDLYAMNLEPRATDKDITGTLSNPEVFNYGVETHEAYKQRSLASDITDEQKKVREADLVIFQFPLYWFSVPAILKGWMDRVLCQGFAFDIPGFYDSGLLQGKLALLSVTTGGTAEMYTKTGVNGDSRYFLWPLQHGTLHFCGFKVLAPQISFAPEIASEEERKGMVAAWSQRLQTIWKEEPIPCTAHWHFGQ
How it was run: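 Recombinant human NQO2 was diluted in 50 mM phosphate to give about 0.1 absorbance/min. Reaction mix: 50 mM phosphate pH 7.4 with 200 µM NRH as cofactor, 40 µM DCPIP and inhibitor in DMSO (1.0% v/v final), 37 °C. DCPIP reduction was followed at 600 nm.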

[2] = test system: HCT-116; assay: Cytotoxicity against human HCT116 cells after 24 hrs by MTT assay; type: functional, cell-based; details: HCT-116, 24 h
How it was run: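 HCT116 cells were kept in RPMI 1640 with 10% FCS and 2 mM L-glutamine, plated at 2 × 10³ cells/well, 37 °C, 5% CO₂. Drug was given for 24 h, then removed, and cells regrew 3 days in fresh medium. Read-out was MTT for 4 h, formazan dissolved in DMSO, OD read. IC50 is 50% OD reduction vs untreated/vehicle controls. At least three repeats.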

[3] = test system: Nucleic Acid; assay: Binding affinity to salmon sperm DNA assessed as change in melting temperature at 10 uM under high salt concentration by spectrophotometry; type: nucleic-acid assay; details: Salmonidae
How it was run: (§1)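 Salmon sperm DNA at 20 µg/ml was treated with 10 µM compound at high (physiological) or low salt; the low-salt buffer was 7.5 mM NaH₂PO₄, 1 mM EDTA, pH 7.0. Cuvettes were heated from 37 to 98 °C with A260 read every degree. Tm change is in °C, SD from three independent experiments.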

[4] = test system: HCT-116; assay: Cytotoxicity against human HCT116 cells after 96 hrs by MTT assay; type: functional, cell-based; details: HCT-116, 96 h
How it was run: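 HCT116 cells were grown in RPMI 1640 with 10% FCS and 2 mM L-glutamine, seeded at 2 × 10³ cells/well, 37 °C, 5% CO₂. Drug exposure was continuous for 4 days at 37 °C. MTT was then added for 4 h and formazan dissolved in DMSO for OD reading. IC50 is 50% OD drop relative to untreated and/or vehicle cells. At least three repeats.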

[5] = molecular target: NAD(P)H dehydrogenase [quinone] 1 (Homo sapiens, UniProt P15559); assay: Inhibition of human recombinant NQO1 by spectrophotometry
Chain of NAD(P)H dehydrogenase [quinone] 1 (P15559 whole entry): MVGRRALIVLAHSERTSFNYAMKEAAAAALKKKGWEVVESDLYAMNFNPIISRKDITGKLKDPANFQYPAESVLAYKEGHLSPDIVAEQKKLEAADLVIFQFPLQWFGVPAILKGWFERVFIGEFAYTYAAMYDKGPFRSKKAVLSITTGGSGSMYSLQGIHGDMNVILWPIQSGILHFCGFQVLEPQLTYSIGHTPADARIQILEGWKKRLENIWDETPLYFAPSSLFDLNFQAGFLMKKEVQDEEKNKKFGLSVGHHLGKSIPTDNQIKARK

[6] = test system: Nucleic Acid; assay: Binding affinity to salmon sperm DNA assessed as change in melting temperature at 10 uM under low salt concentration by spectrophotometry; type: nucleic-acid assay; details: Salmonidae; how it was run: as §1
[7] = test system: Nucleic Acid; assay: Binding affinity to salmon sperm DNA assessed as melting temperature at 10 uM under low salt concentration by spectrophotometry; type: nucleic-acid assay; details: Salmonidae

SMILES | pIC50 [1] | pIC50 [2] | ΔTm [3] [°C] | pIC50 [4] | pIC50 [5] | ΔTm [6] [°C] | Tm [7] [°C]
O=c1c2ccccc2n2nnc3ccc(NCCc4ccccc4)c1c32 | 6.25 | 5.46 | 0.31 | 6.10 | 5.48 | 1.7 | 
CC(C)CCNc1ccc2nnn3c4ccc(Br)cc4c(=O)c1c23 | 6.12 | 4.57 | 0.09 | 5.15 |  | 1.9 | 
CC(C)CCNc1ccc2nnn3c4ccccc4c(=O)c1c23 | 6.37 | 5.49 | 0.23 | 6.09 |  | 2 | 
COc1ccc2c(c1)c(=O)c1c(NCC[N+](C)(C)[O-])ccc3nnn2c31 | 7.01 | 4.24 | 0.3 | 4.73 |  | 0.15 | 80
CN(C)CCNc1ccc2nnn3c4ccc(Br)cc4c(=O)c1c23 | 5.83 | 5.80 | 0.2 | 6.31 |  | 2.6 | 
C[N+](C)([O-])CCNc1ccc2nnn3c4ccccc4c(=O)c1c23 | 6.78 | 4.10 | 0.22 | 4.62 |  | 0.5 | 
O=c1c2ccccc2n2nnc3ccc(NCCCO)c1c32 | 6.32 | 6.00 | 1.48 | 6.20 |  | 3 | 
CN(C)CCNc1ccc2nnn3c4ccc(F)cc4c(=O)c1c23 | 6.11 | 5.92 | 0.03 | 6.33 |  | 2.6 | 
COc1ccc(Nc2ccc3nnn4c5ccccc5c(=O)c2c34)cc1 | 7.01 | 5.72 | 0.19 | 6.20 |  | 0.2 | 
COc1ccc2c(c1)c(=O)c1c(NCCCO)ccc3nnn2c31 | 6.29 | 5.82 | 0.19 | 6.20 |  | 3.2 | 
COc1cccc2c1C(=O)c1c(O)c3c(c(O)c1C2=O)C[C@@](O)(C(=O)CO)C[C@@H]3O[C@H]1C[C@H](N)[C@H](O)[C@H](C)O1 |  |  |  |  |  | 8 | 88
COc1ccc2c(c1)c(=O)c1c(NCCc3ccccc3)ccc3nnn2c31 | 6.46 | 4.90 | 0.08 | 6.15 | 5.41 | 1.7 | 
O=c1c2cc(Br)ccc2n2nnc3ccc(NCCCO)c1c32 | 6.01 | 5.55 | 0.42 | 6.15 |  | 3 | 
C[N+](C)([O-])CCNc1ccc2nnn3c4ccc(Br)cc4c(=O)c1c23 | 6.93 | 4.32 | 0.45 | 4.92 |  | 0.1 | 
CN(C)CCNc1ccc2nnn3c4ccccc4c(=O)c1c23 | 5.74 | 4.69 | 0.33 | 4.91 | 5.74 | 1.7 | 
COc1ccc2c(c1)c(=O)c1c(NCCN(C)C)ccc3nnn2c31 | 5.88 | 6.00 | 0.08 | 6.48 | 6.95 | 2.9 | 83

From ChEMBL document CHEMBL1159058, “Triazoloacridin-6-ones as novel inhibitors of the quinone oxidoreductases NQO1 and NQO2” (Bioorg Med Chem, 2010)
